This is a sample that favours compounds with a hit; in the whole collection about 1.5% have one here.
APJ ag: activates the human apelin receptor APJ; CHO-K1 APJ PathHunter beta-arrestin, luminescence; 0% DMSO wells, 100% apelin; P35414; 330,000 compounds, 0.11% hits; activation, % at 20 µM;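 active = activation more than six SD over the plate average, tested at 20 µM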;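 also: 0% = DMSO alone and 100% = apelin-13 at 10 nM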
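system = engineered CHO-K1 APJ arrestin reporter cells | input = 1000 cells per well | timing = overnight seeding, 90 min compound at 25 °C, 1 h detection | measured by = enzyme-fragment complementation luminescence | read-out = beta-arrestin recruitment to APJ as agonist activity, luminescent signal | control set = negative DMSO alone, positive Apelin-13 at 10 nM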
APJ antag: blocks the human apelin receptor APJ | P35414 | CHO-K1 APJ beta-arrestin complementation, luminescence | inhibition, % at 20 µM | 330,000 compounds, 0.32% hits | AID 2521;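 active = inhibition above about 40% at 20 µM, limit read from the data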;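 also: cells challenged with 10 nM apelin-13 agonist together with compound; plate controls were apelin-13 plus DMSO wells for no effect and DMSO wells lacking apelin-13 for full effect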
EBI2 antag: EBI2 (human) antagonism | EBI2 beta-arrestin recruitment, luminescence, 7a,25-OHC stimulated | 360,000 compounds, 0.81% hits | inhibition, % at 5 µM | P32249; in the data active = inhibition above about 38%;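 also: enzyme fragment complementation signal reports receptor beta-arrestin coupling in cells; 0% = agonist plus DMSO wells and 100% = wells without agonist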
CCR6 antag: CCR6 (human) receptor antagonism | P51684 | CHO-K1 CCR6 PathHunter beta-arrestin, luminescence, CCL20-stimulated | inhibition, % at 20 µM | 340,000 compounds, 0.49% hits | AID 493098;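 active = compounds whose inhibition of the agonist-driven luminescence signal at 20 µM reaches about 50%, limit read from the data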;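 also: cells stimulated with CCL20 at 14 nM final; plate controls were DMSO with CCL20 for no effect and DMSO without agonist for full effect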
CXCR6 inh: inhibitors of human CXCR6 receptor | 360,000 compounds, 0.36% hits | AID 602244 | CHO-K1 PathHunter CXCR6 beta-arrestin, luminescence | inhibition, % at 20 µM; in the data active = inhibition above about 34%, passing the limit was not always enough;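 also: antagonist mode with CXCL16 agonist at 10 nM final; 0% = 10 nM CXCL16 with DMSO and 100% = unstimulated wells without agonist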
Target sequence (O00574 whole entry, looked up): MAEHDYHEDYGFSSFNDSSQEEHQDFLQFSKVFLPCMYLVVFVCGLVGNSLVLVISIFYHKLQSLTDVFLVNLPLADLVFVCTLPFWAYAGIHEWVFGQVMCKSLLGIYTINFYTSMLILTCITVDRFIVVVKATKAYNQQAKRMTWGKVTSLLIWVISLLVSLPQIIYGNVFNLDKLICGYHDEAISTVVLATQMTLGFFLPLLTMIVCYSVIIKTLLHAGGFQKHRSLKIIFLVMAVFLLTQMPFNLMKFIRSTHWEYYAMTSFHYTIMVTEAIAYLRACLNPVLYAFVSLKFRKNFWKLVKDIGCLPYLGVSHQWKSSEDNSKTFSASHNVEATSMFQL
EBI2 conf: EBI2 (human) antagonism, single concentration confirmation; shares compounds with EBI2 antag; AID 651997; inhibition, % at 5 µM; 2,400 compounds, 29% hits; EBI2 beta-arrestin luminescence, 7a,25-OHC antagonism;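 active = inhibition of at least 50%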
EBI2 ag: activates EBI2, counter-screen for EBI2 antagonists; 2,400 tested, under 10 active; AID 652000; EBI2-expressing cells, agonist mode, luminescence, 60 min; 0% vehicle, 100% 7α,25-dihydroxycholesterol control; activation, % at 5 µM; shares compounds with EBI2 antag;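 active = activation of at least 50%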
bGal counter: inhibits E. coli beta-galactosidase, counter-screen for EBI2 antagonists; 2,400 compounds, 1% hits; shares compounds with EBI2 antag; inhibition, % at 5 µM; purified beta-galactosidase, luminescent Galacton Star, 15 min;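 active = replicate-average signal at least 3 plate SD below neutral wells, shown as high inhibition, flagging enzyme-inhibiting false positives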;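 also: 0% = DMSO wells with enzyme and 100% = wells lacking enzyme; higher means stronger loss of beta-gal luminescence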
Numbers without * were called inactive.

Results for Cc1ccc(N2C(N)=C(C#N)C(c3cc(CN4CCOCC4)cs3)C3=C2CC(C)(C)CC3=O)cc1 (stereo unspecified) ?
APJ ag: -3; APJ antag: -20; EBI2 antag: 2; CCR6 antag: -8; CXCR6 inh: 0

Results for Cc1cccc(N(C(=O)c2snc(C(N)=O)c2N)C(C(=O)NC2CCCC2)c2ccc(C)o2)c1 (stereo unspecified) ?
APJ ag: -2; APJ antag: 8; EBI2 antag: 51*; CCR6 antag: -5; CXCR6 inh: 2; EBI2 conf: 56*; EBI2 ag: 0; bGal counter: -16

Results for CC(C(=O)O)c1ccc(N2Cc3ccccc3C2=O)cc1 (stereo unspecified) ?
APJ ag: 10; APJ antag: -12; EBI2 antag: -7; CCR6 antag: 3; CXCR6 inh: -6

How did Cc1ccc(NC(=O)C/C(N)=N/OC(=O)Nc2cccc(C)c2)cc1 do in these assays?
APJ ag: 9; APJ antag: -137; EBI2 antag: 4; CCR6 antag: -18; CXCR6 inh: -34

How did CC(C)=CCC/C(C)=C/Cc1c(O)ccc(C(=O)/C=C/c2ccc(O)cc2)c1O do in these assays?
APJ ag: -8; APJ antag: -48; EBI2 antag: 43*; CCR6 antag: 28; CXCR6 inh: 11; EBI2 conf: 49; EBI2 ag: 1; bGal counter: 3

What do the screens show for `O=C(CSc1nnc(-c2ccc(O)cc2)n1Cc1ccco1)N1CCc2ccccc2C1`?
APJ ag: -1; APJ antag: -4; EBI2 antag: 76*; CCR6 antag: 10; CXCR6 inh: 0; EBI2 conf: 15; EBI2 ag: 0; bGal counter: 1

Results for Cc1ccc(Oc2ncc(-c3ccc(Cl)cc3)cn2)cc1 ?
APJ ag: 1; APJ antag: -13; EBI2 antag: 90*; CCR6 antag: 5; CXCR6 inh: -10; EBI2 conf: 58*; EBI2 ag: -1; bGal counter: -9

What do the screens show for `C(=N\Nc1nc(-c2ccccc2)cs1)/c1ccncc1`?
APJ ag: 6; APJ antag: -29; EBI2 antag: -3; CCR6 antag: -19; CXCR6 inh: -7

Results for COc1ccc(-c2cc(C(=O)N3CCN(S(=O)(=O)c4ccc(C)cc4)CC3)[nH]n2)cc1 ?
APJ ag: 1; APJ antag: 2; EBI2 antag: 53*; CCR6 antag: 3; CXCR6 inh: 0; EBI2 conf: 49; EBI2 ag: -1; bGal counter: -13

Results for Cc1c(C(=O)NCc2ccccc2C(F)(F)F)sc(=O)n1Cc1ccc2c(c1)OCO2 ?
EBI2 antag: -2; CXCR6 inh: -1

Results for COc1ccc(Br)cc1CN(C)CC(O)COc1ccc(Br)cc1 (stereo unspecified) ?
APJ ag: -1; APJ antag: 12; EBI2 antag: 91*; CCR6 antag: 10; CXCR6 inh: -7; EBI2 conf: 59*; EBI2 ag: -1; bGal counter: -12

Results for O=C(Nc1ccc(S(=O)(=O)NCC2CCCO2)cc1)C1CC(=O)N(c2ccccc2)C1 (stereo unspecified) ?
APJ ag: -3; APJ antag: 10; EBI2 antag: 5; CCR6 antag: 3; CXCR6 inh: 0

What do the screens show for `COc1ccc(OC)c(CCNC(=O)c2ccc(CS(=O)Cc3ccc(Cl)cc3)o2)c1` (stereo unspecified)?
APJ ag: -2; APJ antag: 10; EBI2 antag: 28; CCR6 antag: 18; CXCR6 inh: 2

What do the screens show for `O=C(Nc1ccccc1-c1ccccc1)c1ccc(Cl)c([N+](=O)[O-])c1`?
APJ ag: -1; APJ antag: 7; EBI2 antag: 53*; CCR6 antag: 22; CXCR6 inh: -12; EBI2 conf: 38; EBI2 ag: 0; bGal counter: -1

What do the screens show for `COc1ccc2oc(C(=O)N3CCN(S(=O)(=O)c4c(C)c(C)cc(C)c4C)CC3)c(C)c2c1`?
EBI2 antag: 80*; CCR6 antag: 12; CXCR6 inh: 17; EBI2 conf: 53*; EBI2 ag: 1; bGal counter: -17

Screening data deposited in PubChem BioAssay by Sanford-Burnham Center for Chemical Genomics.
